Test: Toxicity liver stage against HepG2, at 10uM
Format: cell-based
Parameters: test concentration 10 uM, cell line HepG2-A16-CD81EGFP
Conditions: human, HepG2-A16-CD81EGFP cells; read-out: INHIBITION
Outline: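 Uninfected HepG2-A16-CD81EGFP cells, 3 × 10^3 per well, 1536-well, plated on prespotted compound at 10 μM final, parasite-free screening media added to match infected plates; puromycin 10 μM positive, DMSO 0.5% negative; run in parallel with 48 h PbLuc assay at 37 °C, 5% CO2; viability by CellTiter-Glo luminescence, normalized to controls.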

SMILES | cytotoxicity at 10 µM
Cc1nc(C(C)C)sc1C(=O)NCCn1nc2ccccn2c1=O | -12%
Cc1ncc2c(n1)CN(Cc1nc(-c3ccsc3)no1)CC2 | -1.33%
CCN1CCCC(NC(=O)c2ccc(C)[nH]c2=O)C1 (stereo not given) | 9.95%
Cc1nc(C)c(C(C)NCc2c(C)nn(CC(C)C)c2N(C)C)s1 (stereo not given) | -2.49%
CC(c1ccc(F)c(F)c1)N(C)CCS(=O)(=O)CCC(N)=O (stereo not given) | -52.2%
CCN1CCN(C[C@H]2CC[C@@H](Cc3ccc4c(c3)OCO4)O2)CC1 | -5.97%
Cn1cc(CC2CC(=O)N(Cc3ccc(Cl)cc3)C2=O)cn1 (stereo not given) | -0.276%
CC(=O)N1CCCC1C(=O)N1CCC(=Cc2cccc(F)c2)CC1 (stereo not given) | 3.5%
Cn1cc(CN2CCC3(CC2)CC(c2ccncc2)C(=O)N3)cn1 (stereo not given) | 1.75%
CC(=O)NCCCNCc1c(C)nn(CC(C)C)c1N(C)C | 6.47%
CC(C)CN1C(=O)c2ccc(C(=O)NCCc3c[nH]cn3)cc2C1=O | 9.66%
CN1CC2(CCCN(Cc3cccc(CCN)c3)C2)OC1=O (stereo not given) | 20%
CCCC(=O)N1CCN(CC(O)COCC)CC1 (stereo not given) | -20.6%
Cc1ccccc1C(NC(=O)CCCS(C)(=O)=O)C(C)(C)C (stereo not given) | -9.4%
Fc1cnc(N2CC[C@@H]3OC(COCc4cccnc4)CC[C@@H]32)nc1 (stereo not given in full) | 9.94%
CCc1cc(CNC(=O)Nc2cc(F)cc(N3CCCC3)c2)on1 | 4.79%
COc1cc2ccn(CCCO)c(=O)c2cc1F | -7.91%
O=C(NCCN1CCCC1)Nc1cc(C(=O)N2CCOCC2)ccc1Cl | -44.2%
CCOc1ccc(C(=O)N2CCCC2c2cnn(C)c2)cn1 (stereo not given) | -3.71%
COCc1nnc(C(=O)N(C)Cc2cnc3ccccn23)o1 | 1.69%
Cn1cc(CCNC(=O)N2CCCC(Cc3nccn3C)C2)cn1 (stereo not given) | -4.52%
Cc1cnc(N2CC3(CCN(C(=O)c4ccoc4)C3)C2)nc1 | -10.1%
CC(Cn1cc(Cl)cn1)C(=O)Nc1ccc(CN2CCCCCC2)cc1 (stereo not given) | 8.66%

SMILES | cytotoxicity at 10 µM
CC(NCc1cc(O)c2cccc(F)c2n1)c1ccc(S(C)(=O)=O)cc1 (stereo not given) | 4.03%
CNc1cc(CNC(=O)c2cccnc2)nc(-c2ccncc2)n1 | -9.88%
Cc1nc(C2CCCN(C(=O)c3ccc(N4CCCC4)nc3)C2)no1 (stereo not given) | -3.06%
CO[C@H]1CC[C@H]2[C@H]1OCCN2C(=O)CCOc1ccccc1 | -95%
NC(=O)CCSCc1ccc(Br)c(F)c1 | -4.81%
Cc1ccc(NC2CCN(C(=O)c3cccc4cccnc34)CC2)nn1 | -8.31%
O=c1n(Cc2ncccn2)nc(C2CCNCC2)n1-c1ccccc1 | -9.62%
Cc1cnn(CC2CN(Cc3noc(C4CC4)n3)CCO2)c1 (stereo not given) | -11.4%
CCCS(=O)(=O)N1CCN(c2ccnc(N3CCCCC3)n2)CC1 | 0.805%
CCOc1ccc(CNCc2ccc(C(=O)NC)cc2)cc1OCC | -7.06%
CC(NC(=O)CCn1cccn1)c1ccc(-n2ccnn2)cc1 (stereo not given) | -1.99%
CC(C)c1[nH]c2ncccc2c1CN1CCC(O)CC1 | 2.57%
COc1ccc(CCN(C)C2CCCN(Cc3noc(C)n3)C2)cc1 (stereo not given) | -4.59%
COCCC(=O)N1CCc2cc(Cl)cc(Cl)c2C1 | -13.1%
Cc1ccc(-n2cnnn2)cc1NCC(=O)Nc1cc(F)ccc1F | 6.23%
COc1ccc2[nH]cc(C(=O)N3C[C@@H](O)[C@H](N4CCOCC4)C3)c2c1 | -9.06%
Cc1cnn(CC2CN(Cc3nc(-c4ccsc4)no3)CCO2)c1 (stereo not given) | -9.74%
CN1CCN(c2ncnc3c2CCN(S(=O)(=O)C2CC2)CC3)CC1 | -112%
Cc1cccc(N2N=C(C(=O)NC(C)Cc3ccco3)CCC2=O)c1 (stereo not given) | -9.6%
CC(=O)N1CC(=O)N(c2cnn(C)c2)CC12CCN(Cc1ccco1)C2 (stereo not given) | 2.41%
CN1CCN(C(=O)c2n[nH]c3c2CN(C2CCOCC2)CC3)CC1 | 3.41%
CC(C(=O)NCCN1CCN(C)CC1)n1cncn1 (stereo not given) | 0.449%

From ChEMBL document CHEMBL4513216, “Probing the Open Global Health Chemical Diversity Library for Multistage-Active Starting Points for Next-Generation Antimalarials” (ACS Infect Dis, 2020)
